Data from ChEMBL document CHEMBL1275541, “A plasmid-borne blaOXA-58 gene confers imipenem resistance to Acinetobacter baumannii isolates from a Lebanese hospital” (2008).
≈ marks a conversion by molar mass, not a printed value. Calls of active or inactive are those of the source. The calls are words filed in the database; no cut-off is given here.

Experiments:
Acinetobacter baumannii [1] = test: Antibacterial activity against Acinetobacter baumannii PFGE type A isolate by microdilution method; assay type: functional
Outline: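 MIC by broth microdilution following CLSI M7-A6; susceptibility interpreted with CLSI breakpoints.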

Acinetobacter baumannii [2] = test: Antibacterial activity against Acinetobacter baumannii PFGE type A isolate by microdilution method in presence of Sulbactam; assay type: functional
Acinetobacter baumannii [3] = test: Antibacterial activity against Acinetobacter baumannii PFGE type A isolate assessed as reduction of MIC by microdilution method in presence of 200 mM NaCl; assay type: functional
Outline: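 Broth microdilution MIC per CLSI M7-A6 with CLSI breakpoints. Carbapenem MICs compared with and without 200 mM NaCl to gauge the oxacillinase contribution. blaOXA-58-carrying PFGE type 1 isolates served as CHDL-positive reference and a blaOXA-58-negative PFGE type 2 isolate as CHDL-negative reference.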

Acinetobacter baumannii [4] = test: Antibacterial activity against Acinetobacter baumannii PFGE type A isolate assessed as reduction of MIC by microdilution method in presence of 200 mg/liter cloxacillin; assay type: functional, organism-based
Outline: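 AmpC contribution was probed by liquid microdilution per CLSI M7-A6. Carbapenem MICs were read with and without 200 mg/liter cloxacillin.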

Acinetobacter baumannii [5] = test: Ratio of MIC for imipenem-susceptible Acinetobacter baumannii Ab F PFGE type B transconjugant to MIC for imipenem-susceptible Acinetobacter baumannii Ab F PFGE type B transconjugant in presence of 200 nM NaCl; assay type: functional; conditions: in the assay text read “200 mM NaCl” for “200 nM NaCl”
Outline: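 Carbapenem MICs measured by liquid microdilution with and without 200 mM NaCl, to gauge the oxacillinase contribution. Controls were blaOXA-58-carrying PFGE type 1 isolates (CHDL-positive) and a blaOXA-58-negative PFGE type 2 isolate (CHDL-negative). Transconjugants came from filter mating into recipient Ab F and were selected on brain heart infusion agar with imipenem 16 mg/liter plus trimethoprim-sulfamethoxazole 250 mg/liter.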

Acinetobacter baumannii [6] = test: Antibacterial activity against Acinetobacter baumannii PFGE type A isolate by Etest MBL strip method in presence of EDTA; assay type: functional
Outline: (§1)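 Imipenem MIC and MBL activity were read with Etest MBL strips on all PFGE type A isolates. A. baumannii AC-54/97, an IMP-2 MBL producer, was the MBL-positive reference strain.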

Acinetobacter baumannii [7] = test: Antibacterial activity against Acinetobacter baumannii PFGE type A isolate by Etest MBL strip method; assay type: functional; outline: as §1
Acinetobacter baumannii [8] = test: Antibacterial activity against imipenem-susceptible Acinetobacter baumannii Ab F PFGE type B transconjugant by microdilution method; assay type: functional
Outline: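 Transconjugants came from filter mating of imipenem-resistant donors Ab 1 or Ab 8 (PFGE type A) with recipient Ab F (PFGE type B). They were selected on brain heart infusion agar with imipenem 16 mg/liter plus trimethoprim-sulfamethoxazole 250 mg/liter. MICs were then read by microdilution per CLSI M7-A6.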

Acinetobacter baumannii [9] = test: Antibacterial activity against Acinetobacter baumannii PFGE type A isolate by microdilution method in presence of Tazobactam; assay type: functional

Row | Compound | MIC50 (Acinetobacter baumannii [1]) [µg/mL] | MIC90 (Acinetobacter baumannii [1]) [µg/mL] | other results
1 | NCC[C@H](O)C(=O)N[C@@H]1C[C@H](N)[C@@H](O[C@H]2O[C@H](CN)[C@@H](O)[C@H](O)[C@H]2O)[C@H](O)[C@H]1O[C@H]1O[C@H](CO)[C@@H](O)[C@H](N)[C@H]1O [AMIKACIN] | 64 (≈ 109 µM) | 125 (≈ 213 µM) | MIC (Acinetobacter baumannii [1]): 64 µg/mL (≈ 109 µM)
2 | CC1(C)S[C@@H]2[C@H](NC(=O)[C@H](N)c3ccccc3)C(=O)N2[C@H]1C(=O)O [AMPICILLIN] | – | – | MIC (Acinetobacter baumannii [2]): 8 µg/mL; MIC50 (Acinetobacter baumannii [2]): 8 µg/mL; MIC90 (Acinetobacter baumannii [2]): 16 µg/mL
3 | CO/N=C(\C(=O)N[C@@H]1C(=O)N2C(C(=O)[O-])=C(C[N+]3(C)CCCC3)CS[C@H]12)c1csc(N)n1 [CEFEPIME] | 16 (≈ 33.3 µM) | 32 (≈ 66.6 µM) | MIC (Acinetobacter baumannii [1]): 16 µg/mL (≈ 33.3 µM)
4 | CC(C)(O/N=C(\C(=O)N[C@@H]1C(=O)N2C(C(=O)[O-])=C(C[n+]3ccccc3)CS[C@H]12)c1csc(N)n1)C(=O)O [CEFTAZIDIME] | 250 (≈ 457 µM) | 250 (≈ 457 µM) | Activity (Acinetobacter baumannii [3]): inactive; Activity (Acinetobacter baumannii [4]): inactive
5 | O=C(O)c1cn(C2CC2)c2cc(N3CCNCC3)c(F)cc2c1=O [CIPROFLOXACIN] | 64 (≈ 193 µM) | 250 (≈ 754 µM) | –
6 | C[C@@H](O)[C@H]1C(=O)N2C(C(=O)O)=C(SCCNC=N)C[C@H]12 [IMIPENEM ANHYDROUS] | 16 (≈ 53.4 µM) | 16 (≈ 53.4 µM) | MIC (Acinetobacter baumannii [3]): 2 µg/mL; Ratio (Acinetobacter baumannii [5]): 8; Activity (Acinetobacter baumannii [4]): inactive; MIC (Acinetobacter baumannii [6]): 4 µg/mL; MIC (Acinetobacter baumannii [7]): 8 µg/mL (≈ 26.7 µM); MIC (Acinetobacter baumannii [8]): 16 µg/mL (≈ 53.4 µM)
7 | C[C@@H](O)[C@H]1C(=O)N2C(C(=O)O)=C(S[C@@H]3CN[C@H](C(=O)N(C)C)C3)[C@H](C)[C@H]12 [MEROPENEM] | 8 (≈ 20.9 µM) | 8 (≈ 20.9 µM) | –
8 | CCN1CCN(C(=O)N[C@@H](C(=O)N[C@@H]2C(=O)N3[C@@H]2SC(C)(C)[C@@H]3C(=O)O)c2ccccc2)C(=O)C1=O [PIPERACILLIN] | – | – | MIC (Acinetobacter baumannii [9]): 125 µg/mL; MIC50 (Acinetobacter baumannii [9]): 125 µg/mL; MIC90 (Acinetobacter baumannii [9]): 250 µg/mL
9 | COLISTIN | 2 | 4 | –
10 | GENTAMICIN | 125 | 250 | –
